Measurements from PMC9226493 (Nucleic Acids Research, 2022).

Assays:
UPEC 536 [1] = assay: Minimal inhibitory concentration; type: cell-based, Escherichia coli; conditions: (KFF)3K-conjugated 10mer PNAs at concentrations ≤10 μM, 24 h
UPEC 536 [2] = assay: Killing time kinetics; type: cell-based, Escherichia coli; conditions: 1.25 μM, UPEC 536 10^5 cfu/ml, within 24 h
acpP^91::gfp RNA = assay: In vitro translation of acpP::gfp RNA, western blot of AcpP1-17-GFP; type: biochemical, Escherichia coli; conditions: 10-molar excess of PPNA over template RNA; performed two times; listed as (KFF)3K-acpP
Outline: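 Target-gene fragment fused to gfp by overlap PCR, then T7 in vitro transcribed (3 h 45 min, 37°C; then DNase) and checked on 6% PAA/7 M urea gels. Heat-denatured RNA (1 pmol, 100 nM final) was pre-incubated with test compound at 37°C for 5 min. It was then translated in PURExpress for 2 h at 37°C. Water served as control. Analysis: 12% SDS-PAGE, anti-GFP western, Ponceau loading check, ImageJ signal relative to control.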

Sequence	growth inhibition of UPEC 536 (UPEC 536 [1])	further results
KFFKFFKFFK [nusG 10mer PPNA]	did not trigger complete growth inhibition	
KFFKFFKFFK [csrA 10mer PPNA]	did not trigger complete growth inhibition	
KFFKFFKFFK [scrambled 10mer PPNA]		abundance of living bacterial cells compared to the water control (UPEC 536 [2]): did not affect the abundance of living bacterial cells
KFFKFFKFFK [yidC 10mer PPNA]	did not trigger complete growth inhibition	
KFFKFFKFFK [acpP 10mer PPNA]		effect on in vitro synthesis of AcpP1-17-GFP (acpP^91::gfp RNA): substantially inhibited
